“Also recorded” adds a separate entry of the source. Where a SMILES comes first, the peptide text is derived from it. The star is where a group is joined. Bz = O=C(c1ccccc1)*; NHPh = c1ccc(N*)cc1
Assays:
Cytotoxicity assay = assay type: cell-based; conditions: human, TZM-GFP cells
Procedure, shortened: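 TZM-GFP cells were plated at 1 × 10^4 cells per well and exposed continuously to increasing concentrations of test compound for 72 h. Viable cells were counted by XTT. CC50 came from a log(inhibitor) vs normalized response, variable-slope fit for each independent assay, then averaged. Runs were in duplicate across at least two independent experiments; mean ± SD.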

HIV-1NL4-3 = assay: Anti-HIV-1 assay in TZM-GFP cells; assay type: cell-based; conditions: for inhibition at 2 µM: Human immunodeficiency virus 1, read-out: Inhibition at 2 μmol/L; for inhibition at 20 µM: Human immunodeficiency virus 1, read-out: Inhibition at 20 μmol/L; for Inhibition at 2 μmol/L: 2 μmol/L compound
Procedure, shortened: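 TZM-GFP cells seeded at 1 × 10^4 per well; after 24 h, medium replaced with test compound at 20 μmol/L, with actives retested at 2 μmol/L. HIV-1NL4-3 (HEK 293FT-transfection stock, MT2-propagated, PEG-concentrated) added at MOI 1 24 h later. After 48 h, GFP-positive cells counted by imaging; inhibition relative to DMSO controls. Duplicates, at least two independent experiments.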

[1] = Microsomal stability assay, human liver microsomes; assay type: in vitro ADME; conditions: for half-life at 1 μmol/L: human, pH 7.4
[2] = Microsomal stability assay, mouse liver microsomes; assay type: in vitro ADME; conditions: for half-life at 1 μmol/L: mouse, pH 7.4

SMILES	CC50 at 72 h (Cytotoxicity assay) [µM]	inhibition at 2 µM (HIV-1NL4-3) [%]	inhibition at 20 µM (HIV-1NL4-3) [%]	further results
CN(C(=O)[C@H](Cc1ccccc1)NC(=O)CC1NC(=O)NC1=O)c1ccccc1 (stereo partly drawn) [Compound 2, (2S)-2-(2-(2,5-Dioxoimidazolidin-4-yl)acetamido)-N-methyl-N,3-diphenylpropanamide]	> 50	–	–	antiviral activity against HIV-1 (in words) (HIV-1NL4-3; HIV-1 in TZM-GFP cells): completely inactive
Cc1ccc(N(C)C(=O)[C@H](Cc2ccccc2)NC(=O)CC2NC(=O)NC2=O)cc1 (stereo partly drawn) [Compound 3, (2S)-2-(2-(2,5-Dioxoimidazolidin-4-yl)acetamido)-N-methyl-3-phenyl-N-(p-tolyl)propanamide]	> 50	2	62	–
CN(C(=O)[C@H](Cc1ccccc1)NC(=O)CC1NC(=O)NC1=O)c1ccc(Cl)cc1 (stereo partly drawn) [Compound 4, (2S)-N-(4-Chlorophenyl)-2-(2-(2,5-dioxoimidazolidin-4-yl)acetamido)-N-methyl-3-phenylpropanamide]	> 50	17	96	Inhibition at 2 μmol/L (HIV-1NL4-3; HIV-1 in TZM-GFP cells): inhibited HIV-1 weakly; Inhibition at 20 μmol/L (HIV-1NL4-3; 20 μmol/L compound, HIV-1 in TZM-GFP cells): almost completely
CN(C(=O)[C@H](Cc1ccccc1)NC(=O)CC1NC(=O)NC1=O)c1cccc(Cl)c1 (stereo partly drawn) [Compound 5, (2S)-N-(3-Chlorophenyl)-2-(2-(2,5-dioxoimidazolidin-4-yl)acetamido)-N-methyl-3-phenylpropanamide]	> 50	–	–	–
CN(C(=O)[C@H](Cc1ccccc1)NC(=O)CC1NC(=O)NC1=O)c1ccc(F)cc1 (stereo partly drawn) [Compound 6, (2S)-2-(2-(2,5-Dioxoimidazolidin-4-yl)acetamido)-N-(4-fluorophenyl)-N-methyl-3-phenylpropanamide]	> 50	–	–	–
CN(C(=O)[C@H](Cc1ccccc1)NC(=O)CC1NC(=O)NC1=O)c1cccc(F)c1 (stereo partly drawn) [Compound 7, (2S)-2-(2-(2,5-Dioxoimidazolidin-4-yl)acetamido)-N-(3-fluorophenyl)-N-methyl-3-phenylpropanamide]	> 50	–	–	–
Cc1cn(CC(=O)N[C@@H](Cc2ccccc2)C(=O)N(C)c2ccccc2)c(=O)[nH]c1=O [Compound 8, (S)-N-Methyl-2-(2-(5-methyl-2,4-dioxo-3,4-dihydropyrimidin-1(2H)-yl)acetamido)-N,3-diphenylpropanamide]	> 50	35	95	Inhibition at 2 μmol/L (HIV-1NL4-3; HIV-1 in TZM-GFP cells): exhibited inhibition
Cc1ccc(N(C)C(=O)[C@H](Cc2ccccc2)NC(=O)Cn2cc(C)c(=O)[nH]c2=O)cc1 [Compound 9, (S)-N-Methyl-2-(2-(5-methyl-2,4-dioxo-3,4-dihydropyrimidin-1(2H)-yl)acetamido)-3-phenyl-N-(p-tolyl)propanamide]	> 50	7	85	–
Cc1cn(CC(=O)N[C@@H](Cc2ccccc2)C(=O)N(C)c2ccc(Cl)cc2)c(=O)[nH]c1=O [Compound 10, (S)-N-(4-Chlorophenyl)-N-methyl-2-(2-(5-methyl-2,4-dioxo-3,4-dihydropyrimidin-1(2H)-yl)acetamido)-3-phenylpropanamide]	> 50	–	–	Inhibition at 2 μmol/L (HIV-1NL4-3; HIV-1 in TZM-GFP cells): exhibited inhibition; half-life at 1 μmol/L [1]: 12 min; half-life at 1 μmol/L [2]: 4.6 min
Cc1cn(CC(=O)N[C@@H](Cc2ccccc2)C(=O)N(C)c2cccc(Cl)c2)c(=O)[nH]c1=O [Compound 11, (S)-N-(3-Chlorophenyl)-N-methyl-2-(2-(5-methyl-2,4-dioxo-3,4-dihydropyrimidin-1(2H)-yl)acetamido)-3-phenylpropanamide]	> 50	37	95	Inhibition at 2 μmol/L (HIV-1NL4-3; HIV-1 in TZM-GFP cells): exhibited inhibition
Cc1cn(CC(=O)N[C@@H](Cc2ccccc2)C(=O)N(C)c2ccc(F)cc2)c(=O)[nH]c1=O [Compound 12, (S)-N-(4-Fluorophenyl)-N-methyl-2-(2-(5-methyl-2,4-dioxo-3,4-dihydropyrimidin-1(2H)-yl)acetamido)-3-phenylpropanamide]	> 50	6	94	–
Cc1cn(CC(=O)N[C@@H](Cc2ccccc2)C(=O)N(C)c2cccc(F)c2)c(=O)[nH]c1=O [Compound 13, (S)-N-(3-Fluorophenyl)-N-methyl-2-(2-(5-methyl-2,4-dioxo-3,4-dihydropyrimidin-1(2H)-yl)acetamido)-3-phenylpropanamide]	> 50	0	74	–
Cc1cn(CC(=O)N[C@@H](Cc2ccccc2)C(=O)N(C)c2cccc(Br)c2)c(=O)[nH]c1=O [Compound 14, (S)-N-(3-Bromophenyl)-N-methyl-2-(2-(5-methyl-2,4-dioxo-3,4-dihydropyrimidin-1(2H)-yl)acetamido)-3-phenylpropanamide]	> 50	22	100	Inhibition at 2 μmol/L (HIV-1NL4-3; HIV-1 in TZM-GFP cells): exhibited inhibition
Cc1cn(CC(=O)N[C@@H](Cc2ccccc2)C(=O)N(C)c2cccc(C(F)(F)F)c2)c(=O)[nH]c1=O [Compound 15, (S)-N-Methyl-2-(2-(5-methyl-2,4-dioxo-3,4-dihydropyrimidin-1(2H)-yl)acetamido)-3-phenyl-N-(3-(trifluoromethyl)phenyl)propanamide]	> 50	28	95	Inhibition at 2 μmol/L (HIV-1NL4-3; HIV-1 in TZM-GFP cells): exhibited inhibition
Cc1cn(CC(=O)N[C@@H](C(=O)N(C)c2ccccc2)c2ccccc2)c(=O)[nH]c1=O [Compound 16, (R)-N-Methyl-2-(2-(5-methyl-2,4-dioxo-3,4-dihydropyrimidin-1(2H)-yl)acetamido)-N,2-diphenylacetamide]	> 50	–	–	antiviral activity against HIV-1 (in words) (HIV-1NL4-3; HIV-1 in TZM-GFP cells): did not inhibit HIV-1
CN(C(=O)[C@H](Cc1ccccc1)NC(=O)c1c[nH]c(=O)[nH]c1=O)c1ccccc1 [Compound 17, (S)-N-(1-(Methyl(phenyl)amino)-1-oxo-3-phenylpropan-2-yl)-2,4-dioxo-1,2,3,4-tetrahydropyrimidine-5-carboxamide]	> 50	–	–	antiviral activity against HIV-1 (in words) (HIV-1NL4-3; HIV-1 in TZM-GFP cells): lack of antiviral activity; also recorded: completely inactive
CN(C(=O)[C@H](Cc1ccccc1)NC(=O)CNC(=O)c1ccccc1)c1ccccc1 [Compound 18, (S)-N-(2-((1-(Methyl(phenyl)amino)-1-oxo-3-phenylpropan-2-yl)amino)-2-oxoethyl)benzamide]	> 50	15	96	half-life at 1 μmol/L [1]: 15 min; half-life at 1 μmol/L [2]: 3.6 min
Cc1ccc(N(C)C(=O)[C@H](Cc2ccccc2)NC(=O)CNC(=O)c2ccccc2)cc1 [Compound 19, (S)-N-(2-((1-(Methyl(p-tolyl)amino)-1-oxo-3-phenylpropan-2-yl)amino)-2-oxoethyl)benzamide]	> 50	–	–	half-life at 1 μmol/L [1]: 22 min; half-life at 1 μmol/L [2]: 5 min
CN(C(=O)[C@H](Cc1ccccc1)NC(=O)CNC(=O)c1ccccc1)c1ccc(Cl)cc1 [Compound 20, (S)-N-(2-((1-((4-Chlorophenyl)(methyl)amino)-1-oxo-3-phenylpropan-2-yl)amino)-2-oxoethyl)benzamide]	> 50	–	–	half-life at 1 μmol/L [1]: 36 min; fold increase of half-life over PF74 in HLMs ([1]; relative to PF74): 51 fold; half-life at 1 μmol/L [2]: 13 min; fold increase of half-life over PF74 in MLMs ([2]; relative to PF74): 22 fold
CN(C(=O)[C@H](Cc1ccccc1)NC(=O)CNC(=O)c1ccccc1)c1cccc(Cl)c1 [Compound 21, (S)-N-(2-((1-((3-Chlorophenyl)(methyl)amino)-1-oxo-3-phenylpropan-2-yl)amino)-2-oxoethyl)benzamide]	> 50	40	95	–
CN(C(=O)[C@H](Cc1ccccc1)NC(=O)CNC(=O)c1ccccc1)c1ccc(F)cc1 [Compound 22, (S)-N-(2-((1-((4-Fluorophenyl)(methyl)amino)-1-oxo-3-phenylpropan-2-yl)amino)-2-oxoethyl)benzamide]	> 50	12	97	–
CN(C(=O)[C@H](Cc1ccccc1)NC(=O)CNC(=O)c1ccccc1)c1cccc(Br)c1 [Compound 24, (S)-N-(2-((1-((3-Bromophenyl)(methyl)amino)-1-oxo-3-phenylpropan-2-yl)amino)-2-oxoethyl)benzamide]	> 50	38	97	–
CN(C(=O)[C@H](Cc1ccccc1)NC(=O)CNC(=O)c1ccccc1)c1cccc(C(F)(F)F)c1 [Compound 25, (S)-N-(2-((1-(Methyl(3-(trifluoromethyl)phenyl)amino)-1-oxo-3-phenylpropan-2-yl)amino)-2-oxoethyl)benzamide]	> 50	19	89	–
CCN(C(=O)[C@H](Cc1ccccc1)NC(=O)CNC(=O)c1ccccc1)c1ccccc1 [Compound 26, (S)-N-(2-((1-(Ethyl(phenyl)amino)-1-oxo-3-phenylpropan-2-yl)amino)-2-oxoethyl)benzamide]	> 50	–	–	half-life at 1 μmol/L [1]: 14 min; half-life at 1 μmol/L [2]: 2.4 min
O=C(CNC(=O)c1ccccc1)N[C@@H](Cc1ccccc1)C(=O)N1CCC[C@H]1C(=O)Nc1ccccc1 [Compound 27, (S)-1-(Benzoylglycyl-L-phenylalanyl)-N-phenylpyrrolidine-2-carboxamide] (Bz-Gly-Phe-Pro-NHPh)	> 50	–	–	–
